The test system of assay [1] is Mycobacterium tuberculosis. In words: Inhibition of multidrug resistance efflux pump in Mycobacterium tuberculosis H37Rv assessed as reduction in isoniazid MIC at 128 ug/ml after 7 days by two-dimensional broth microdilution checkerboard assay. On the technique in general: Dilution methods test growth across graded concentrations, often in twofold steps.
The test system of assay [2] is Mycobacterium tuberculosis. Kind of assay: Inhibition of multidrug resistance efflux pump in Mycobacterium tuberculosis H37Rv assessed as reduction in ofloxacin MIC at 128 ug/ml after 7 days by two-dimensional broth microdilution checkerboard assay.
In assay [3] the test system is Mycobacterium tuberculosis. In words: Inhibition of multidrug resistance efflux pump in Mycobacterium tuberculosis H37Rv assessed as reduction in rifampin MIC at 4 ug/ml after 7 days by two-dimensional broth microdilution checkerboard assay. An outline of the steps:
(§1)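 M. tuberculosis H37Rv two-dimensional broth microdilution checkerboard. MICs of INH, RIF, AMK, OFX or EtBr were determined without and with graded sub-inhibitory compound concentrations, starting at ½ MIC. Where MIC was undeterminable, the highest concentration still permitting growth was taken as ½ MIC. FIC = MIC of antibacterial in combination / MIC alone. FIC ≤0.25 was scored as synergism and ≥2 as antagonism.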

For assay [4], the system named is Mycobacterium tuberculosis. Kind of assay: Inhibition of multidrug resistance efflux pump in Mycobacterium tuberculosis H37Rv assessed as amikacin MIC at 7.5 ug/ml after 7 days by two-dimensional broth microdilution checkerboard assay. As to conditions: 168 h. In short, it runs like this: as §1
The test system of assay [5] is Mycobacterium tuberculosis. Kind of assay: Inhibition of multidrug resistance efflux pump in Mycobacterium tuberculosis H37Rv assessed as ethidium bromide MIC at 7.5 ug/ml after 7 days by two-dimensional broth microdilution checkerboard assay. Particulars: 168 h. An outline of the steps: as §1
The test system of assay [6] is Mycobacterium tuberculosis. Kind of assay: Inhibition of multidrug resistance efflux pump in Mycobacterium tuberculosis H37Rv assessed as amikacin MIC at 0.47 ug/ml after 7 days by two-dimensional broth microdilution checkerboard assay. Particulars: 168 h. In short, it runs like this: (§2)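 M. tuberculosis H37Rv ATCC27294. MICs of INH, RIF, AMK, OFX and EtBr were determined alone and with sub-inhibitory concentrations of test compound by two-dimensional broth microdilution checkerboard. Where a compound's MIC was not determinable, the highest concentration still allowing growth was taken as ½ MIC. FIC = MIC in combination / MIC alone. FIC ≤0.25 was scored as synergism and ≥2 as antagonism.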

For assay [7], the system named is Mycobacterium tuberculosis. Kind of assay: Inhibition of multidrug resistance efflux pump in Mycobacterium tuberculosis H37Rv assessed as ofloxacin MIC at 0.47 ug/ml after 7 days by two-dimensional broth microdilution checkerboard assay. Particulars: 168 h. An outline of the steps: as §2
Assay [8] deals with Mycobacterium tuberculosis. In words: Inhibition of multidrug resistance efflux pump in Mycobacterium tuberculosis H37Rv assessed as isoniazid MIC at 0.12 ug/ml after 7 days by two-dimensional broth microdilution checkerboard assay. Particulars: 168 h. An outline of the steps: as §2
For assay [9], the system named is Mycobacterium tuberculosis. In words: Inhibition of multidrug resistance efflux pump in Mycobacterium tuberculosis H37Rv assessed as ethidium bromide MIC at 0.47 ug/ml after 7 days by two-dimensional broth microdilution checkerboard assay. Particulars: 168 h. In short, it runs like this: as §2
Assay [10] concerns Mycobacterium tuberculosis. In words: Inhibition of multidrug resistance efflux pump in Mycobacterium tuberculosis H37Rv assessed as ethidium bromide MIC at 0.94 ug/ml after 7 days by two-dimensional broth microdilution checkerboard assay. As to conditions: 168 h. In short, it runs like this: as §2
Assay [11] has as its system Mycobacterium tuberculosis. Kind of assay: Inhibition of multidrug resistance efflux pump in Mycobacterium tuberculosis H37Rv assessed as isoniazid MIC at 0.94 ug/ml after 7 days by two-dimensional broth microdilution checkerboard assay. Particulars: 168 h. In short, it runs like this: as §2
For assay [12], the system named is Mycobacterium tuberculosis. Kind of assay: Inhibition of multidrug resistance efflux pump in Mycobacterium tuberculosis H37Rv assessed as isoniazid MIC at 0.23 ug/ml after 7 days by two-dimensional broth microdilution checkerboard assay. As to conditions: 168 h. An outline of the steps:
as §2

Assay [13] relates to Mycobacterium tuberculosis. Kind of assay: Inhibition of multidrug resistance efflux pump in Mycobacterium tuberculosis H37Rv assessed as rifampin MIC at 1.88 ug/ml after 7 days by two-dimensional broth microdilution checkerboard assay. As to conditions: 168 h. In short, it runs like this:
as §2

Assay [14] concerns Mycobacterium tuberculosis. In words: Inhibition of multidrug resistance efflux pump in Mycobacterium tuberculosis H37Rv assessed as isoniazid MIC at 1.88 ug/ml after 7 days by two-dimensional broth microdilution checkerboard assay. Particulars: 168 h. In short, it runs like this: as §2
Assay [15] deals with Mycobacterium tuberculosis. Kind of assay: Inhibition of multidrug resistance efflux pump in Mycobacterium tuberculosis H37Rv assessed as isoniazid MIC at 0.47 ug/ml after 7 days by two-dimensional broth microdilution checkerboard assay. Particulars: 168 h. An outline of the steps: as §2
For assay [16], the system named is Mycobacterium tuberculosis. In words: Inhibition of multidrug resistance efflux pump in Mycobacterium tuberculosis H37Rv assessed as reduction in ethidium bromide MIC at 3.75 ug/ml after 7 days by two-dimensional broth microdilution checkerboard assay. In short, it runs like this: as §1
Assay [17] has as its system Mycobacterium tuberculosis. In words: Inhibition of multidrug resistance efflux pump in Mycobacterium tuberculosis H37Rv assessed as amikacin MIC at 0.94 ug/ml after 7 days by two-dimensional broth microdilution checkerboard assay. As to conditions: 168 h. In short, it runs like this:
as §2

The subject of assay [18] is Mycobacterium tuberculosis. Kind of assay: Inhibition of multidrug resistance efflux pump in Mycobacterium tuberculosis H37Rv assessed as rifampin MIC at 3.75 ug/ml after 7 days by two-dimensional broth microdilution checkerboard assay. As to conditions: 168 h. In short, it runs like this: as §2
The test system of assay [19] is Mycobacterium tuberculosis. In words: Inhibition of multidrug resistance efflux pump in Mycobacterium tuberculosis H37Rv assessed as rifampin MIC at 0.47 ug/ml after 7 days by two-dimensional broth microdilution checkerboard assay. Particulars: 168 h. An outline of the steps: as §2
Assay [20] deals with Mycobacterium tuberculosis. In words: Inhibition of multidrug resistance efflux pump in Mycobacterium tuberculosis H37Rv assessed as isoniazid MIC at 3.75 ug/ml after 7 days by two-dimensional broth microdilution checkerboard assay. As to conditions: 168 h. An outline of the steps:
as §1

Assay [21] relates to Mycobacterium tuberculosis. Kind of assay: Inhibition of multidrug resistance efflux pump in Mycobacterium tuberculosis H37Rv assessed as ofloxacin MIC at 0.94 ug/ml after 7 days by two-dimensional broth microdilution checkerboard assay. As to conditions: 168 h. In short, it runs like this: as §2
In assay [22] the test system is Mycobacterium tuberculosis. Kind of assay: Inhibition of multidrug resistance efflux pump in Mycobacterium tuberculosis H37Rv assessed as ethidium bromide MIC at 0.23 ug/ml after 7 days by two-dimensional broth microdilution checkerboard assay. As to conditions: 168 h. An outline of the steps: as §2
The subject of assay [23] is Mycobacterium tuberculosis. Kind of assay: Inhibition of multidrug resistance efflux pump in Mycobacterium tuberculosis H37Rv assessed as ethidium bromide MIC at 1.88 ug/ml after 7 days by two-dimensional broth microdilution checkerboard assay. As to conditions: 168 h. An outline of the steps: as §2
Assay [24] relates to Mycobacterium tuberculosis. In words: Inhibition of multidrug resistance efflux pump in Mycobacterium tuberculosis H37Rv assessed as ethidium bromide MIC at 2 ug/ml after 7 days by two-dimensional broth microdilution checkerboard assay. As to conditions: 168 h.
The subject of assay [25] is Mycobacterium tuberculosis. In words: Inhibition of multidrug resistance efflux pump in Mycobacterium tuberculosis H37Rv assessed as reduction in isoniazid MIC at 64 ug/ml after 7 days by two-dimensional broth microdilution checkerboard assay. In short, it runs like this: as §1
The subject of assay [26] is Mycobacterium tuberculosis. In words: Inhibition of multidrug resistance efflux pump in Mycobacterium tuberculosis H37Rv assessed as reduction in amikacin MIC at 32 ug/ml after 7 days by two-dimensional broth microdilution checkerboard assay. An outline of the steps:
as §1

In assay [27] the test system is Mycobacterium tuberculosis. In words: Inhibition of multidrug resistance efflux pump in Mycobacterium tuberculosis H37Rv assessed as ofloxacin MIC at 1 ug/ml after 7 days by two-dimensional broth microdilution checkerboard assay. Particulars: 168 h. In short, it runs like this:
as §1

Assay [28] relates to Mycobacterium tuberculosis. In words: Inhibition of multidrug resistance efflux pump in Mycobacterium tuberculosis H37Rv assessed as amikacin MIC at 1 ug/ml after 7 days by two-dimensional broth microdilution checkerboard assay. Particulars: 168 h. An outline of the steps: as §1
Assay [29] relates to Mycobacterium tuberculosis. Kind of assay: Inhibition of multidrug resistance efflux pump in Mycobacterium tuberculosis H37Rv assessed as isoniazid MIC at 1 ug/ml after 7 days by two-dimensional broth microdilution checkerboard assay. Particulars: 168 h. An outline of the steps: as §1
The subject of assay [30] is Mycobacterium tuberculosis. Kind of assay: Inhibition of multidrug resistance efflux pump in Mycobacterium tuberculosis H37Rv assessed as ethidium bromide MIC at 1 ug/ml after 7 days by two-dimensional broth microdilution checkerboard assay. As to conditions: 168 h. In short, it runs like this: as §1
Assay [31] relates to Mycobacterium tuberculosis. Kind of assay: Inhibition of multidrug resistance efflux pump in Mycobacterium tuberculosis H37Rv assessed as amikacin MIC at 2 ug/ml after 7 days by two-dimensional broth microdilution checkerboard assay. Particulars: 168 h.

Molecules are shown by their SMILES.

On to `CN1CCCCC1CCn1ccc2ccc(Br)cc21` (racemic), for which the “fold change (FC)” value in assay [1] was above 164; in [2], above 128.
For the molecule `COc1ccc(N(CCC2CCCCN2C)C(C)C)cc1OC` (racemic), the “fold change (FC)” value in assay [3] is listed as 4.
As to `CSc1ccc2c(c1)N(CCC1CCCCN1C)c1ccccc1S2` (stereo unspecified) [THIORIDAZINE], the MIC (as a rule, the smallest concentration in the dilution series that meets the test's criterion for growth inhibition) in assay [4] is below 0.0156 µg/mL; in assay [5] it was below 0.195 µg/mL; in assay [6] it was 1 µg/mL; in assay [7], 1 µg/mL; in assay [8] it was 0.1 µg/mL; in assay [9], 6.25 µg/mL. Also, the MIC in assay [10] was 6.25 µg/mL; in assay [11] it was 0.1 µg/mL; in assay [12], 0.1 µg/mL; in assay [13], 1 µg/mL; in assay [14] it was 0.1 µg/mL; in [15] it was 0.1 µg/mL. Besides, the MIC in assay [17] was found to be 1 µg/mL; in assay [18], 1 µg/mL; in [19], 1 µg/mL; in assay [20], 0.05 µg/mL; in assay [21], 1 µg/mL; in assay [22] it was 6.25 µg/mL. Moreover, the minimal inhibitory concentration (MIC) in [23] worked out at 6.25 µg/mL. For the same molecule, in assay [16], the “fold change (FC)” value is recorded as 4.
On to `CN1CCCCC1CCn1c2ccccc2c2ccccc21` (racemic), for which the minimum inhibitory concentration (MIC) was 12.5 µg/mL in assay [24]; 1 µg/mL in [27]; 1 µg/mL in assay [28]; 0.1 µg/mL in [29]; 12.5 µg/mL in assay [30]; 1 µg/mL in assay [31]. Besides, the “fold change (FC)” value in assay [25] was above 128; in [26], 4.

For the origin of these results see ChEMBL document CHEMBL3593164, “Rational Design and Synthesis of Thioridazine Analogues as Enhancers of the Antituberculosis Therapy” (J Med Chem, 2015).
